Measurements collected from several papers.
Protocols differ between the studies behind these lines.
BRAF V600E: Serine/threonine-protein kinase B-raf (BRAF, Homo sapiens, UniProt P15056, V600E)
DRD2: D(2) dopamine receptor (DRD2, Homo sapiens, UniProt P14416)
ADORA3: Adenosine receptor A3 (ADORA3, Homo sapiens, UniProt P0DMS8)
Blk: Tyrosine-protein kinase Blk (Blk, Mus musculus, UniProt P16277)
NPY1R: Neuropeptide Y receptor type 1 (NPY1R, Homo sapiens, UniProt P25929)

Structure (SMILES) | target | test | conditions | inhibition
Cc1ccc(C(CS(=O)(=O)c2ccccc2)=NNc2nc(-c3ccc(OCCCCOc4ccc(-c5csc(NN=C(CS(=O)(=O)c6ccccc6)c6ccc(C)cc6)n5)cc4)cc3)cs2)cc1 | BRAF V600E | enzyme activity, inhibitor, ATP luminescence | 0.1 µM | 57%
CC(O)c1ccc(-c2ccc(CNCCc3c[nH]c4ccccc34)o2)cc1 (stereo not drawn) | DRD2 | enzyme activity, inhibitor | 10 µM | 36.8%
O=C1CCCc2c(O)cccc2N1 | Protein mono-ADP-ribosyltransferase PARP16 (PARP16, Homo sapiens, UniProt Q8N5Y8) | enzyme activity, inhibitor | 10 µM | 0%
COc1cc(CNCCc2c[nH]c3ccccc23)cc(Cl)c1OCC(N)=O | DRD2 | enzyme activity, inhibitor | 10 µM | 30.3%
NC(=S)NN=C(CS(=O)(=O)c1ccccc1)c1ccc(F)cc1 | BRAF V600E | enzyme activity, inhibitor, ATP luminescence | 10 nM | 34%
CC(=O)N[C@H]1CSSC[C@@H](C(=O)N[C@@H](Cc2c[nH]c3ccccc23)C(N)=O)NC(=O)[C@H](Cc2ccccc2)NC(=O)[C@H](CCCNC(=N)N)NC1=O | Melanocortin receptor 3 (MC3R, Homo sapiens, UniProt P41968) | ligand displacement, radioligand | 10 µM, 40 min | 42%
Cc1ccc(C(CS(=O)(=O)c2ccccc2)=NNC2=NC(=O)C(=NNc3ccc(Cl)cc3)S2)cc1 | BRAF V600E | enzyme activity, inhibitor, ATP luminescence | 10 nM | 27%
CCCCCN1CCCn2c1nc1c2c(=O)n(C)c(=O)n1C | ADORA3 | ligand displacement, radioligand | 10 µM, cell membranes | 21%
Cc1ccc(C(CS(=O)(=O)c2ccccc2)=NNC2=NC(=O)C(=NNc3ccccc3)S2)cc1 | BRAF V600E | enzyme activity, inhibitor, ATP luminescence | 10 nM | 32%
CN(C)C1CCN(CC#Cc2nn(C3CCCC3)c3nc(NCc4ccccc4)ncc23)C1 (stereo not drawn) | Ephrin type-B receptor 2 (EPHB2, Homo sapiens, UniProt P29323) | enzyme activity, inhibitor, FRET | 10 µM | 31%
CCN(CC)c1ccc(C2Nc3ccc(C(=O)c4ccccc4)cc3NC3=C2C(=O)CC(C)(C)C3)cc1 (stereo not drawn) | 5-hydroxytryptamine receptor 1E (HTR1E, Homo sapiens, UniProt P28566) | ligand displacement, radioligand | 10 µM | 5%
CC(C)(C)c1nc(-c2cccc(NS(=O)(=O)c3c(F)cccc3F)c2F)c(-c2ccnc(N)n2)s1 | BRAF V600E | enzyme activity, inhibitor, ATP luminescence | 10 nM | 34%
CCN(CC)CCNC(=O)c1c(C)[nH]c(/C=C2\C(=O)Nc3ccc(F)cc32)c1C | Blk | enzyme activity, inhibitor | 10 µM | 83%
COc1ccccc1N1CCN(CC(O)Cn2cnc3c2c(=O)n(C)c(=O)n3C)CC1 (stereo not drawn) | DRD2 | enzyme activity, inhibitor | 10 µM | 2.6%
COc1cc(NC(C)=O)c(Cl)cc1C(=O)Nc1nccs1 | NPY1R | cell-free assay | 10 µM | 6%
Cc1ccc(Nc2nccc(N(C)c3ccc4c(C)n(C)nc4c3)n2)cc1S(N)(=O)=O | Dual specificity mitogen-activated protein kinase kinase 4 (Map2k4, Mus musculus, UniProt P47809) | enzyme activity, inhibitor | 0.3 µM | 11%
O=C(c1ccc(F)cc1)N(Cc1ccccc1)C1CCCCC1 | NPY1R | cell-free assay | 10 µM | -9%
CNCc1ccc(-c2cc(-c3nc(-c4ccc(S(=O)(=O)C(C)C)cc4)cnc3N)on2)cc1 | Blk | enzyme activity, inhibitor | 2 µM | 36%
Cc1ccc(C(CS(=O)(=O)c2ccccc2)=NN=C2N=C(c3ccc(Br)cc3)CS2)cc1 | BRAF V600E | enzyme activity, inhibitor, ATP luminescence | 10 µM | 92%
COc1ccc2c(c1)C(=O)N(CCCN1CCN(c3ccccc3OC)CC1)C2 | DRD2 | ligand displacement, radioligand | 10 µM | 85%
CCCN1CCCn2c1nc1c2c(=O)n(C)c(=O)n1C | ADORA3 | ligand displacement, radioligand | 10 µM, cell membranes | 10%
COc1ccc(-c2ccc(CNCC(O)c3ccccc3)o2)cc1Cl (stereo not drawn) | DRD2 | enzyme activity, inhibitor | 10 µM | 46%
O=C(Nc1ccc(S(=O)(=O)N2CCC(Cl)CC2)cc1)c1ccc([N+](=O)[O-])o1 | ADORA3 | ligand displacement, radioligand | 10 µM | 6%
CCCCCCN1CCCn2c1nc1c2c(=O)n(C)c(=O)n1C | ADORA3 | ligand displacement, radioligand | 10 µM, cell membranes | 39%
